Converted amounts (≈) assume the structure as drawn.

Data set [1] deals with Trypanosoma brucei brucei. The data set can be described thus: Antitrypanosomal activity against Trypanosoma brucei brucei BF427 measured after 48 hrs by Alamar blue assay. The note with it: BF427, 48 h. The data set is classed as functional, organism-based. Summed up: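 Bloodstream T. brucei BF427 cultured in HMI-9 medium. Exposed to serial 3-fold compound dilutions in triplicate, read with Alamar Blue at 48 h. Pentamidine isethionate control in every assay.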

Data set [2] in a line: Cytotoxicity against human CRL8155 cells assessed as growth inhibition after 48 hrs by Alamar blue assay. The data set is classed as cell-based. Summed up:
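Serial 3-fold dilutions in quadruplicate, 48 h, AlamarBlue read-out. Inhibition relative to untreated cells after subtracting a 50 µM quinacrine background. EC50 by nonlinear regression.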
(The colour change of resazurin is a common sign of viable cells or microbes.)

A short description of data set [3]: Half life in mouse liver microsomes at 1.5 uM by liquid chromatography/tandem mass spectrometric analysis. The data set is classed as ADME, microsome. Summed up: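 Pooled mouse liver microsomes at 0.5 mg/ml with compound at 1.5 µM final, in duplicate. Quenched with acetonitrile at 0, 5, 10, 15, 30 and 60 min, analysed by LC-MS/MS. Testosterone and dextromethorphan run as controls.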
A general note: Liver microsomes are a subcellular fraction often used to study metabolism.

The subject of data set [4] is Mus musculus. As to the kind of experiment: Cmax in mouse at 50 mg/kg, po administered as single dose measured 24 hrs post dose by liquid chromatography/tandem mass spectrometric analysis. Also noted: dose 50 mg/kg, route oral. Conditions: in vivo. The data set is classed as ADME, organism-based. A digest of the protocol: (§1)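 Single oral dose of 50 mg/kg to mice in Phosal 53 MCT (60%)/PEG400 (30%)/ethanol (10%). Tail blood collected at 0.5, 1, 2, 4, 6, 8 and 24 h post dose and spotted onto DMPK cards. Punched dried blood spot disks extracted with acetonitrile, quantified by LC-MS/MS.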

The test system of data set [5] is Mus musculus. As to the kind of experiment: AUC in mouse at 50 mg/kg, po administered as single dose measured 24 hrs post dose by liquid chromatography/tandem mass spectrometric analysis. The data set is classed as ADME, organism-based. The note with it: in vivo. Summed up: as §1
A short description of data set [6]: Ratio of drug level in mouse brain to plasma at 5 mg/kg, ip administered as single dose measured 1 hr post dose by liquid chromatography/tandem mass spectrometric analysis. The data set is classed as ADME, organism-based. A digest of the protocol: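 Single IP injection of 5 mg/kg in 5% DMSO/7% Tween80/3% EtOH in 0.9% saline. At 1 h, plasma and brains collected; brains homogenized in water. Vehicle-injected mice (n=3) supplied matrix for standard curves. LC-MS/MS quantitation, with brain levels corrected for 3% v/w residual blood.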

The nature of data set [7]: Protein binding in Swiss Webster mouse plasma at 2 uM after 8 hrs by microdialysis based liquid chromatography/tandem mass spectrometric analysis. The data set is classed as ADME, cell-free. Summed up:
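Compound at 2 µM in 50% pooled female Swiss Webster mouse plasma (lithium heparin) with 10X PBS, dialysed against blank 10X PBS in triplicate chambers of a microdialysis device. Incubation at 37 °C, 5% CO2 overnight or ≥8 h with shaking. Centrifuged 3000 rcf 15 min; supernatants concentrated, LC-MS/MS. Propranolol control.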

A short description of data set [8]: Solubility in phosphate buffered saline at pH 7.4 at 50 uM incubated overnight by liquid chromatography/tandem mass spectrometric analysis. Conditions: buffer, pH 7.4, 50 µM. The data set is classed as physicochemical. Summed up: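 Compound at 50 µM in 1X PBS adjusted to pH 7.4, shaken overnight at 37 °C, then centrifuged 13500 rpm for 15 min at room temperature. Duplicate supernatant aliquots analysed by LC-MS/MS.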

Data set [9] concerns Trypanosoma brucei rhodesiense. The data set can be described thus: Antitrypanosomal activity against trypomastigote form of Trypanosoma brucei rhodesiense STIB900 infected in mouse assessed as cure rate at 50 mg/kg administered via oral gavage bid from day 2 to 5 post infection measured 3 times per week for first month and weekly up to 60 days by microscopic method relative to control. The data set is classed as functional.

Turning to `CN(C)c1ccc(N2C(=O)CN(Cc3ccc(F)cc3)C2=S)cc1Cl`, in data set [1], the EC50 lay within 0.003 to 0.0032 µM. Besides, the CC50 in [2] was 39 µM. The same molecule came in with a t1/2 in [3] of 15 min. In data set [4], the Cmax worked out at 2100 nM. This molecule also came in with an AUC in [5] of 1376 µmol·min/L. The BPR in data set [6] amounted to 0.74. The molecule further gave a PPB in data set [7] of 88.8%. The molecule also came in with a solubility in [8] of 2.1 µM (≈ 0.794 µg/mL). The Activity in data set [9] is 100%.

As usually defined, the EC50 is the concentration giving half of the maximal effect. High values mean weaker potency, low ones greater potency. The term CC50 denotes the concentration at which the toxic effect on the cells reaches its halfway point. The term Cmax denotes the highest concentration seen after dosing. In general, AUC refers to concentration integrated over time. High values mean more exposure, low ones less exposure. By solubility is commonly meant the concentration that dissolves in the medium under given conditions. A higher solubility goes with a readily soluble substance.

These data come from ChEMBL document CHEMBL4190338, “1-Benzyl-3-aryl-2-thiohydantoin Derivatives as New Anti-Trypanosoma brucei Agents: SAR and in Vivo Efficacy” (ACS Med Chem Lett, 2017).
